Laboratory results from ChEMBL document CHEMBL2331334, “Hybrid furoxanyl N-acylhydrazone derivatives as hits for the development of neglected diseases drug candidates” (Eur J Med Chem, 2013).
Values after ≈ are worked out from the molar mass of the structure shown.

Legend:
[1] = Aqueous stability of the compound in KCl.HCl buffer at pH 2 at 1 mM after 24 hrs by spectrophotometric analysis; assay type: physicochemical; settings: pH 2, 24 h, 1000 µM
How it was run: (§1)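 Compound from DMSO stock, 1 mM final in aqueous buffer (KCl·HCl pH 2, acetate pH 5, Tris·HCl pH 7.4 or 8.3), incubated 37 °C for 24 h. Absorbance spectrum 250–450 nm compared with a freshly prepared, unincubated solution. TLC of ethyl acetate extracts to confirm or exclude decomposition products.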

[2] = Selectivity index, ratio of IC50 for mouse J774.1 cells to MIC for Mycobacterium tuberculosis H37Rv; assay type: functional
How it was run: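 Cytotoxicity: J774.1 macrophages in DMEM with 4 mM L-glutamine and 10% heat-inactivated FCS, seeded at 5 × 10^4/well, attached 48 h at 37 °C, 5% CO2. Exposed 48 h to 12.5–400.0 µM compound or vehicle. MTT at 0.1 mg/mL final for 3 h, formazan dissolved in DMSO/glycine buffer pH 10.5, A560 read. IC50 by linear regression, divided by the MIC against the same MTB strain.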

[3] = Aqueous stability of the compound in acetate buffer at pH 5 at 1 mM after 24 hrs by spectrophotometric analysis; assay type: physicochemical; settings: pH 5, 24 h, 1000 µM; how it was run: as §1
Trypanosoma cruzi [4] = experiment: Trypanosomicidal activity against axenic epimastigote stage of Trypanosoma cruzi Tulahuen 2 assessed as growth inhibition; assay type: functional, organism-based
How it was run: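 Tulahuen 2 epimastigotes grown axenically at 28 °C in BHI-tryptose with 5% FCS, harvested late log phase, 3×10^6/mL in 24-well plates. Compound added from DMSO stock (≤1% DMSO). Growth as A590 at day 0 and day 5; % inhibition from blank-corrected absorbances; ID50 = concentration halving absorbance relative to untreated controls.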

[5] = Aqueous stability of the compound in Tris.HCl buffer at pH 7.4 at 1 mM after 24 hrs by spectrophotometric analysis; assay type: physicochemical; settings: pH 7.4, 24 h, 1000 µM; how it was run: as §1
Trypanosoma cruzi [6] = experiment: Trypanosomicidal activity against amastigote stage of Trypanosoma cruzi Tulahuen C4 transfected with beta-D-galactosidase infected in african green monkey Vero cells assessed as growth inhibition incubated 5 days prior to beta-D-galactopyranoside addition measured after 4 to 5 hrs by colorimetric assay; assay type: functional, organism-based
How it was run: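 VERO monolayer in phenol red-free RPMI 1640 with 10% FCS, infected with 5×10^4 LacZ-transfected Tulahuen C4 trypomastigotes/well, 24 h at 37 °C, 5% CO2. Compounds added for 5 days. CPRG substrate added, 4–5 h at 37 °C, A570. Actives (>50% inhibition) retested in duplicate at 10.0–0.16; IC50 by logarithmic regression versus untreated control.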

[7] = Selectivity index, ratio of IC50 for mouse J774.1 cells to IC50 for amastigote stage of Trypanosoma cruzi Tulahuen C4; assay type: toxicity; settings: read-out: Ratio IC50
[8] = Aqueous stability of the compound in Tris.HCl buffer at pH 8.3 at 1 mM after 24 hrs by spectrophotometric analysis; assay type: physicochemical; settings: pH 8.3, 24 h, 1000 µM; how it was run: as §1
[9] = Cytotoxicity against mouse J774.1 cells assessed as cell viability after 48 hrs by MTT assay; assay type: cell-based; settings: J774.1, 48 h
How it was run: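 J774.1 macrophages in DMEM with 4 mM L-glutamine and 10% heat-inactivated FCS, 5×10^4 cells/well, attached 48 h at 37 °C, 5% CO2. Exposed 48 h to compounds (12.5–400.0 µM) or vehicle. MTT 0.1 mg/mL final, 3 h at 37 °C; formazan dissolved in DMSO/glycine buffer pH 10.5, A560. IC50 by linear regression versus solvent control.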

[10] = system: Mycobacterium tuberculosis; experiment: Antimycobacterial activity against Mycobacterium tuberculosis H37Rv assessed as growth inhibition after 5 days by MTT assay; assay type: functional; settings: 120 h
How it was run: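 MTB inoculum made from 20–30-day slant growth in Tween 80/0.2% BSA, adjusted to McFarland No. 1, then diluted in 7H9GC broth (Middlebrook 7H9, glycerol, Casitone, OADC). Final inoculum about 1.2 × 10^6 CFU/mL. Compounds taken from DMSO stock to final 0.4–25 in broth, with a DMSO control. Plates run 5 days at 37 °C, then tetrazolium (MTT)–Tween 80 added for a further 24 h at 37 °C. Read-out is MIC.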

Plasma = experiment: Metabolic stability in human plasma at pH 3 at 40 uM after 3 hrs; assay type: ADME, cell-free; settings: pH 3, 3 h
Salmonella typhimurium [11] = experiment: Mutagenicity in Salmonella typhimurium TA98 at 6.2 to 500 ug/plate in absence of S9 fraction; assay type: toxicity, organism-based; settings: salmonella enterica subsp. enterica serovar typhimurium
How it was run: (§2)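 Direct plate incorporation with S. typhimurium TA98 on minimal glucose agar (Vogel-Bonner E, 40% glucose). Compounds in DMSO assayed in triplicate at doses starting from the highest non-toxic dose, with or without Aroclor-treated mouse liver S9. Controls: DMSO, 4-nitro-o-phenylenediamine (−S9), 2-aminofluorene (+S9). Revertants counted manually; mutagenic if ≥2× negative control at two consecutive doses.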

Leishmania amazonensis = experiment: Leishmanicidal activity against axenic amastigote stage of Leishmania amazonensis MHOM/BR/76/LTB-012 assessed as growth inhibition after 72 hrs by MTT assay; assay type: functional, organism-based; settings: MHOM/BR/76/LTB-012, 72 h
How it was run: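 L. amazonensis axenic amastigotes (MHOM/BR/76/LTB-012), weekly passages in MAA/20 at 32 °C, 5% CO2. Seeded in 96-well plates; compounds in DMSO at 100 to 1 final, 72 h. MTT added for 4 h, stopped with 50% isopropanol–10% SDS, 30 min agitation at room temperature, A570. Triplicate; % inhibition versus control, IC50 from several concentrations.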

Salmonella typhimurium [12] = experiment: Mutagenicity in Salmonella typhimurium TA98 at 6.2 to 500 ug/plate in presence of S9 fraction; assay type: toxicity, organism-based; settings: salmonella enterica subsp. enterica serovar typhimurium; how it was run: as §2
[13] = Selectivity index, ratio of IC50 for mouse J774.1 cells to IC50 for axenic amastigote stage of Leishmania amazonensis MHOM/BR/76/LTB-012; assay type: toxicity; settings: read-out: Ratio IC50
Salmonella typhimurium [14] = experiment: Mutagenicity in Salmonella typhimurium TA98 at 3.1 to 250 ug/plate in absence of S9 fraction; assay type: toxicity, organism-based; settings: salmonella enterica subsp. enterica serovar typhimurium; how it was run: as §2
Salmonella typhimurium [15] = experiment: Mutagenicity in Salmonella typhimurium TA98 at 3.1 to 250 ug/plate in presence of S9 fraction; assay type: toxicity, organism-based; settings: salmonella enterica subsp. enterica serovar typhimurium; how it was run: as §2
[16] = Selectivity index, ratio of IC50 for african green monkey Vero cells to IC50 for amastigote stage of Trypanosoma cruzi Tulahuen C4; assay type: toxicity, cell-based; settings: read-out: Ratio IC50
Salmonella typhimurium [17] = experiment: Mutagenicity in Salmonella typhimurium TA98 at 20 ug/plate in absence of S9 fraction; assay type: toxicity, organism-based; settings: salmonella enterica subsp. enterica serovar typhimurium
How it was run: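 TA98 direct plate incorporation on minimal glucose agar (Vogel-Bonner E, 40% glucose), without S9. Compounds in DMSO were run in triplicate, highest dose nontoxic to bacteria. 4-nitro-o-phenylenediamine (20.0 per plate) was the positive control and DMSO the negative. Revertants were counted manually. Mutagenic meant at least double the negative-control revertants at two consecutive doses. Values are means of two independent experiments.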

[18] = Ratio of compound IC50 to amphotericin B IC50 for mouse J774.1 cells; assay type: ADME; settings: read-out: Ratio IC50
Salmonella typhimurium [19] = experiment: Mutagenicity in Salmonella typhimurium TA98 at 500 ug/plate in absence of S9 fraction; assay type: toxicity, organism-based; settings: salmonella enterica subsp. enterica serovar typhimurium; how it was run: as §2
Salmonella typhimurium [20] = experiment: Mutagenicity in Salmonella typhimurium TA98 at 500 ug/plate in presence of S9 fraction; assay type: toxicity, organism-based; settings: salmonella enterica subsp. enterica serovar typhimurium; how it was run: as §2

Row | Compound | Stability [1] | Selectivity Index [2] | Stability [3] | IC50 (Trypanosoma cruzi [4]) | Stability [5] | IC50 (Trypanosoma cruzi [6]) | selectivity ratio [7] | IC50 [9] | MIC [10] | Stability (Plasma) | IC50 (Leishmania amazonensis) | selectivity ratio [13] | other results
1 | O=C(N/N=C/c1ccc2no[n+]([O-])c2c1)c1cccnc1 | Stable | 0.7 | Stable | 35.5 µM | Stable | > 35.3 µM | < 0.9 | 31 µM | 44.2 µM (≈ 12.5 µg/mL) | Stable | – | – | Stability [8]: Stable
2 | Cc1c(/C=N/NC(=O)c2ccncc2)no[n+]1[O-] | Stable | >250 | Stable | > 300 µM | Stable | > 40.5 µM | – | > 400 µM | 1.6 µM (≈ 0.396 µg/mL) | Stable | 25.3 µM | > 16 | Activity (Salmonella typhimurium [11]): Non-toxic; Activity (Salmonella typhimurium [12]): Non-toxic; Stability [8]: Stable
3 | Cc1nc2ccccn2c1C(=O)N/N=C/c1c(-c2ccccc2)no[n+]1[O-] | Stable | 3.2 | Stable | 5 µM | Stable | 0.91 µM | 62 | 56.2 µM | 17.3 µM (≈ 6.27 µg/mL) | Stable | – | – | Activity (Salmonella typhimurium [14]): Non-toxic; Activity (Salmonella typhimurium [15]): Non-toxic; selectivity ratio [16]: 12
4 | Nc1ccc([N+](=O)[O-])cc1N | – | – | – | – | – | – | – | – | – | – | – | – | Activity (Salmonella typhimurium [17]): Toxic
5 | Cc1c(C(=O)N/N=C/c2cccc(O)c2)no[n+]1[O-] | – | – | – | > 150 µM | – | > 38.2 µM | – | > 400 µM | > 95.4 µM | – | 4.5 µM | > 89 | –
6 | O=C(N/N=C/c1ccc2no[n+]([O-])c2c1)c1ccc2c(c1)OCO2 | – | <2 | – | 50 µM | – | > 28.4 µM | < 5 | 174 µM | > 76.7 µM | – | 1.3 µM | 134 | Activity (Salmonella typhimurium [11]): Non-toxic; selectivity ratio [18]: 28.5; Activity (Salmonella typhimurium [12]): Non-toxic
7 | Cc1c(C(=O)N/N=C/c2ccc([N+](=O)[O-])cc2)no[n+]1[O-] | – | – | – | > 150 µM | – | > 34.4 µM | – | > 300 µM | > 85.9 µM | – | 7.9 µM | > 38 | –
8 | Cc1[nH]cnc1C(=O)N/N=C/c1ccc2no[n+]([O-])c2c1 | – | 0.8 | – | 172 µM | – | > 35 µM | < 1 | 33.9 µM | 43.7 µM (≈ 12.5 µg/mL) | – | – | – | Activity (Salmonella typhimurium [19]): Toxic; Activity (Salmonella typhimurium [20]): Toxic
9 | CC1CS(=O)(=O)CCN1/N=C/c1ccc([N+](=O)[O-])o1 (centres undefined) [NIFURTIMOX] | – | – | – | – | – | 10.4 µM | 27 | – | – | – | – | – | selectivity ratio [16]: 7.7
10 | O=C(N/N=C/c1ccc2no[n+]([O-])c2c1)c1cnn(-c2ccccc2)c1 | – | <2 | – | 29.5 µM | – | > 30.9 µM | – | 37.1 µM | > 17.9 µM | – | 1.4 µM | 27 | selectivity ratio [18]: 5
11 | Cc1c(/C=N/NC(=O)c2ccc3c(c2)OCO3)no[n+]1[O-] | – | <1.5 | – | > 150 µM | – | > 34.5 µM | < 1.5 | 132 µM | > 86.2 µM | – | 3.3 µM | 40 | –
12 | O=C(N/N=C/c1c(-c2ccccc2)no[n+]1[O-])c1ccc2c(c1)OCO2 | Stable | <2 | Stable | 50 µM | Stable | < 30.7 µM | > 5 | 162 µM | > 71 µM | Stable | – | – | Activity (Salmonella typhimurium [14]): Non-toxic; Activity (Salmonella typhimurium [15]): Non-toxic; Stability [8]: Stable
13 | COc1cc(/C=N/NC(=O)c2no[n+]([O-])c2C)ccc1O | – | – | – | – | – | – | – | > 400 µM | > 85.6 µM | – | 1.7 µM | > 235 | Activity (Salmonella typhimurium [11]): Non-toxic; selectivity ratio [18]: 50; Activity (Salmonella typhimurium [12]): Non-toxic
